High-throughput results deposited in PubChem BioAssay by several laboratories.
Scp1 inh: Scp-1 phosphatase inhibitors, primary screen, biochemical, colorimetric, uHTS. Recombinant Scp1, phosphopeptide, malachite green phosphate absorbance. inhibition, % at 20 µM. actives 0.88% (n = 340,000). AID 493091, 2011;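 active = inhibition above about 50% at 20 µM, limit read from the data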
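Material – SCP-1 phosphatase catalytic domain, residues 76-261 · Buffer or medium – Acidic Tris acetate buffer with magnesium and detergent · Also added – Phospho 17-mer peptide substrate · Compound – single 20 µM dose, 1% DMSO · Times – 45 min room-temperature reaction, 5 min colour, 30 min stabiliser · Technique – Phosphate-binding colour reagent, absorbance read at 630 nm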
STEP block: STEP phosphatase inhibitors, primary screen, biochemical, fluorescence intensity, uHTS | Tyrosine-protein phosphatase non-receptor type 5 (Homo sapiens), P54829 | recombinant STEP, OMFP fluorogenic substrate | inhibition, % at 20 µM | actives 0.25% (n = 360,000);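 active = inhibition at 20 µM, scaled per plate between control wells, above about 37%, limit read from the data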
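Assay system: isolated STEP enzyme / Timing: 20 min at room temperature, dark / Doses: 20 µM, 1% DMSO / Technique: fluorescence intensity, excitation 480 nm, emission 540 nm / Reagent: fluorogenic phosphatase substrate OMFP at 25 µM final / Measure: percent inhibition scaled to no-enzyme and uninhibited-enzyme controls, plate-pattern corrected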
DNMT1 block: human DNMT1 methyltransferase inhibitors, primary screen, biochemical, molecular beacon, fluorescence, HinP1I cleavage, uHTS. DNA (cytosine-5)-methyltransferase 1 (Homo sapiens), P26358. inhibition (reported as % activation of signal), % at 10 µM. actives 0.83% (n = 360,000). AID 588458, 2011; in the data active = inhibition above about 50%
LMPTP inh: LMPTP phosphatase inhibitors, primary screen, biochemical, fluorescence intensity, uHTS | recombinant LMPTP-A, OMFP fluorogenic substrate | Low molecular weight phosphotyrosine protein phosphatase (Homo sapiens), P24666 | actives 0.22% (n = 360,000) | inhibition, % at 20 µM;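 active = compounds that cut the enzyme signal by at least half of the control window in the single-dose screen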
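test system = LMPTP-A | amount = 0.625 nM LMPTP-A final | reagent = fluorogenic phosphatase substrate OMFP at 400 µM final | incubation = 50 min at room temperature | benchmarks = no-enzyme low control, uninhibited high control | medium = Bis-Tris pH 6.0, DTT, detergent | signal = fluorescence intensity of OMFP turnover product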
SUMO1 PPI mod: modulators of SUMO1 protein-protein interactions, primary screen, biochemical, uHTS. SUMO1 binding to a labelled peptide, TR-FRET, 1 h. inhibition, % at 20 µM. actives 0.33% (n = 360,000). AID 602429, 2012; in the data active = inhibition above about 37%
GRK2 aptamer HTS: compounds blocking aptamer binding on GRK2 – biochemical, human GRK2, bead flow cytometry, HTS, primary screen; AID 488847, 2010; Beta-adrenergic receptor kinase 1 (Homo sapiens), P25098; actives 0.59% (n = 330,000); FAM-aptamer displacement from GRK2; inhibition of aptamer binding, % at 10 µM;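 active = inhibition of aptamer binding above 40%, roughly 3 SD of noise, on plates passing a quality check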;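 also: median bead fluorescence of bound FAM aptamer so fluorescent compounds give negative values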
Target sequence (P25098 whole entry, looked up): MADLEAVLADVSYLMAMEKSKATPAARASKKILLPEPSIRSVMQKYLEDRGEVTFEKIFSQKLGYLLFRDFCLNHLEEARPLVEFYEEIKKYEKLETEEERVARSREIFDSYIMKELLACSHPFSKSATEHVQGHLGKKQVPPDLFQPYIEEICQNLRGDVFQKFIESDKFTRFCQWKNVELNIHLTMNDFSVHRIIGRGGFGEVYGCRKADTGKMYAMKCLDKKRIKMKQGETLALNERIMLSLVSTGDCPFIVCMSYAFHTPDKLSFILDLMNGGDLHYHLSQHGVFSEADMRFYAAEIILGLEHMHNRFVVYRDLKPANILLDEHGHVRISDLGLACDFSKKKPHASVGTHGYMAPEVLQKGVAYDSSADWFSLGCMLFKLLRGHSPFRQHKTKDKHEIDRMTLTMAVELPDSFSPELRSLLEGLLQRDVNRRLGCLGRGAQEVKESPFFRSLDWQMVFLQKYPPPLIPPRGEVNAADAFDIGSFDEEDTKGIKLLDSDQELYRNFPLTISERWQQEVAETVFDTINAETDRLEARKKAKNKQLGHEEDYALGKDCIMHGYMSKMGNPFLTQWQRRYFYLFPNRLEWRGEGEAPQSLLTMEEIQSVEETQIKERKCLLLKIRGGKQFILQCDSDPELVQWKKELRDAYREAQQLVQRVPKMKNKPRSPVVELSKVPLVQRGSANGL
Scp1 confirm: Scp-1 phosphatase inhibitors, retest, confirmation, biochemical, colorimetric, single concentration; actives 61% (n = 2,500); inhibition, % at 20 µM; shares compounds with Scp1 inh; AID 540281, 2011; recombinant SCP-1 catalytic domain, phosphate release, malachite green absorbance
MG interference: colorimetric readout interference by compounds, confirmation, artefact control for Scp-1 inhibitor project, biochemical, single concentration. shares compounds with Scp1 inh. Colorimetric interference counterscreen, malachite green absorbance 630 nm. apparent inhibition (interference), % at 20 µM. 2,500 tested, under 10 active. AID 540313, 2011;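 also: compounds added after enzyme reaction finished so only phosphate colour detection is probed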
Scp-1 Tm shift: Scp-1 binding by thermal shift, confirmation, orthogonal assay for Scp-1 inhibitor project, biophysical, differential scanning fluorimetry; thermal shift relative to vanadate control, % at 40 µM; Recombinant SCP1, Sypro Orange thermal shift Tm; AID 540329, 2011; actives 25% (n = 1,500); shares compounds with Scp1 inh;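 active = substances whose mean melting-temperature shift, as a percentage of the reference inhibitor's shift, reaches about 5.3%, limit read from the data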
Each line names hits and unclear results; the compound was inactive in the other large screens (follow-up assays come after a bar, where shown). This is a sample that favours compounds with a hit; in the whole collection about 2.2% have one here.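 The calls were made as follows, unless noted: active = inhibition of at least 30% at 20 µM; inactive = the rest.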

CC(C(=O)Nc1nccs1)N1C(=O)C2CC=CCC2C1=O (stereo not drawn)	none
C[C@]12c3[nH]c4cc(-c5ccco5)ccc4c3CCN1C(=O)[C@@H](CC(=O)NCCCn1ccnc1)C[C@@H]2C(=O)N1CCOCC1	none
C=CCNc1ncnc2c1ncn2[C@H]1CN(Cc2ccc(-c3ccccc3)cc2)C[C@@H](CO)O1	none (no result: Scp1 inh, GRK2 aptamer HTS)
Cn1ccsc1=NC(=O)c1ccc(Cl)c([N+](=O)[O-])c1	Scp1 inh 53.8 | Scp1 confirm inactive | MG interference inactive
Cc1ccc(-c2nn(-c3ccccc3)cc2/C=C2\SC(=S)N(CC(=O)O)C2=O)cc1	none
COCOCCn1cc(CN2CCS(=O)(=O)N(Cc3ccc(-c4ccc(OC)cc4)cc3)C(C(C)C)C2=O)nn1 (stereo not drawn)	none (no result: Scp1 inh, GRK2 aptamer HTS)
CC(Sc1nc2sc3c(c2c(=O)n1-c1ccccc1)CCCC3)C(=O)O (stereo not drawn)	none
C/C(N)=C(/C#N)C(=O)CSc1nc2ccccc2[nH]1	Scp1 inh 69 | Scp1 confirm 51 | MG interference inactive | Scp-1 Tm shift inactive
O=C(NCc1cccnc1)c1cc(C2CCCN(S(=O)(=O)c3cccs3)C2)on1 (stereo not drawn)	none (no result: Scp1 inh, GRK2 aptamer HTS)
CC(=O)N1CCc2cc(S(=O)(=O)C(C)CC(=O)NCc3ccco3)ccc21 (stereo not drawn)	none (no result: Scp1 inh, GRK2 aptamer HTS)
CC1(c2ccccc2)NC(=O)N(CC(=O)N2CCN(S(=O)(=O)c3ccccc3[N+](=O)[O-])CC2)C1=O (stereo not drawn)	Scp1 inh 50 | Scp1 confirm inactive | MG interference inactive
CCOc1ccccc1OCCCC(=O)NNC(=O)c1ccc(F)cc1	Scp1 inh 58.7 | Scp1 confirm inactive | MG interference inactive
CC(C)C[C@H]1CN(CCCC[C@H]2CNC(=O)C(=O)N2CCC2CCCCC2)C(=O)C(=O)N1CCc1ccccc1	none (no result: Scp1 inh, STEP block, DNMT1 block, GRK2 aptamer HTS)
Cc1ccc(OCC(=O)NNC(=O)c2ccc(NC(=O)C3CC3)cc2)c(C)c1	none
COc1ccccc1NC(=O)c1nn(-c2ccc(Cl)cc2)ccc1=O	Scp1 inh 98 | Scp1 confirm 76 | MG interference inactive | Scp-1 Tm shift inactive
CCOc1cc(C(=O)N(C)Cc2cc3cc(OC)ccc3[nH]c2=O)cc(OCC)c1OCC	none
CCOc1ccc(C=NNc2ccc(S(=O)(=O)Nc3ccccc3C(=O)O)cc2[N+](=O)[O-])cc1OC	Scp1 inh 72, STEP block 98 | Scp1 confirm 86 | MG interference inactive | Scp-1 Tm shift 17
COCCSc1nnc(NC(=O)CS(=O)(=O)c2ccc(C)cc2)s1	none
COC(=O)c1ccn(CC(=O)NC2CCCCC2)n1	Scp1 inh 66.0 | Scp1 confirm 48.1 | MG interference inactive | Scp-1 Tm shift inactive
O=C(Nc1ccc2oc(-c3ccncc3)nc2c1)c1ccc2c(c1)OCCO2	Scp1 inh 100 | Scp1 confirm inactive | MG interference inactive
CCN(CC)S(=O)(=O)c1cccc(NC(=O)CSc2nnc(N)s2)c1	none
O=C1NC[C@H](CCCCN2CCN(CCC3CCCCC3)C(=O)C2=O)N(CC2CCCCC2)C1=O	none (no result: Scp1 inh, STEP block, DNMT1 block, GRK2 aptamer HTS)
Cc1nnc(N2C(=O)c3oc4ccccc4c(=O)c3C2c2ccco2)s1 (stereo not drawn)	Scp1 inh 60.0 | Scp1 confirm 42.4 | MG interference inactive | Scp-1 Tm shift inactive
O=[N+]([O-])c1cccn2cc(-c3ccc(Br)cc3)nc12	Scp1 inh 107.2, STEP block 55.6 | Scp1 confirm 85.8 | MG interference inactive | Scp-1 Tm shift 8.2
CC1=CC(C)(C)[N+](C)(C)c2ccccc21	Scp1 inh 72 | Scp1 confirm inactive | MG interference inactive
Cc1c(OC(=O)c2ccc([N+](=O)[O-])cc2)c2c(c[n+]1C)COC(C)(C)OC2	Scp1 inh 67 | Scp1 confirm 79 | MG interference inactive | Scp-1 Tm shift inactive
CN1CCN(c2ccc(CNC(=O)c3ccc(-c4cnn(C)c4)c4ccoc34)cc2)CC1	none (no result: Scp1 inh, GRK2 aptamer HTS)
O=C(N/N=C/c1ccc(-c2cccc([N+](=O)[O-])c2)o1)c1ccccc1O	Scp1 inh 74 | Scp1 confirm 77 | MG interference inactive | Scp-1 Tm shift 9.2
Cn1cccc/c1=N\c1cccc[n+]1C	Scp1 inh 107 | Scp1 confirm inactive | MG interference inactive
O=C1c2ccccc2C(=O)N1CCCCSc1nnc(-c2ccc(OC(F)F)cc2)o1	none
CCCCN1CCNC[C@H]1Cc1ccc(O)cc1	none
Cc1cc(C(=O)COc2ccc3ccc(=O)oc3c2)c(C)n1Cc1cccs1	Scp1 inh 66 | Scp1 confirm 53 | MG interference inactive | Scp-1 Tm shift inactive
CCC(=O)c1ccc(NC(C)=O)cc1O	none
O=C(NCCc1c[nH]c2ccccc12)c1cc(Cl)c2c(c1)OCO2	Scp1 inh 52 | Scp1 confirm inactive | MG interference inactive
Cc1nn(C)c(Cl)c1S(=O)(=O)N1CCC(CO)(CCc2ccccc2)CC1	Scp1 inh 81 | Scp1 confirm inactive | MG interference inactive
Oc1ccc(C[C@H]2CNC(=S)N2CC2CCCN2C[C@H](Cc2ccccc2)N2C[C@H](Cc3ccc(O)cc3)N(CC3CCCCC3)C2=S)cc1 (stereo partly drawn)	none (no result: Scp1 inh, GRK2 aptamer HTS)
CCOC(=O)c1cnc2c(C)c(-c3ccccc3)[nH]n2c1=O	Scp1 inh 69 | Scp1 confirm inactive | MG interference inactive
COc1ccccc1Cc1c(-c2ccc(C#N)cc2)nc2c(C)cc(Br)cn12	none (no result: Scp1 inh, GRK2 aptamer HTS)
Cc1ccc(-n2nnnc2SCC(=O)NNC(=O)c2ccc([N+](=O)[O-])cc2)cc1	Scp1 inh 50.0 | Scp1 confirm 40.6 | MG interference inactive | Scp-1 Tm shift inactive
